{
  "source": "paper PMC9065995",
  "about": "(RSC Advances, 2019)",
  "type_in_all_cases": "cell-based",
  "key": {"KB": {"test_system": "KB", "experiment": "SRB cytostatic activity assay, KB", "conditions": "Homo sapiens, 72 h, read-out: Cytostatic activity IC50 KB", "method_in_brief": "(§1)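 Media were EMEM (KB, HepG2, U-87), RPMI 1640 (HeLa), F-12K (A-549), DMEM (MCF-7) and fibroblast growth medium (HDF), all with 10% FBS, at 37 °C and 5% CO2. About 10^4 cells/well grew 24 h, then test compound was added at 0.1–20 μg mL−1 (six levels) for 72 h. Cells were TCA-fixed 1 h at 4 °C, stained with 0.4% SRB, solubilised in Tris, read at A490; IC50, N = 3.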"}, "HepG2": {"test_system": "HepG2", "experiment": "SRB cytostatic activity assay, HepG2", "conditions": "Homo sapiens, HepG2, 72 h, read-out: Cytostatic activity IC50 HepG2", "method_in_brief": "as §1"}, "HDF": {"test_system": "HDF", "experiment": "SRB cytostatic activity assay, normal control HDF", "conditions": "72 h, read-out: Cytostatic activity IC50 HDF", "method_in_brief": "as §1"}, "A-549": {"test_system": "A-549", "experiment": "SRB cytostatic activity assay, A-549", "conditions": "Homo sapiens, A549, 72 h, read-out: Cytostatic activity IC50 A-549", "method_in_brief": "as §1"}, "U-87 MG": {"test_system": "U-87 MG", "experiment": "SRB cytostatic activity assay, U-87 MG", "conditions": "Homo sapiens, 72 h, read-out: Cytostatic activity IC50 U-87 MG", "method_in_brief": "as §1"}, "HeLa": {"test_system": "HeLa", "experiment": "SRB cytostatic activity assay, HeLa", "conditions": "Homo sapiens, 72 h, read-out: Cytostatic activity IC50 HeLa", "method_in_brief": "as §1"}},
  "note": "Starred links: 1 amine or outer side, 2 acyl side, 3 side chain; linkers in the order of their positions; H or OH if unused. Positions of bridges follow the written chain, without caps; N, C: chain ends. Non-standard residues stand in square brackets, D forms with d. Residues, ends and D or L forms follow the SMILES beside them. Chains are numbered I, II in the order given. Actinocin(9to1) = Cc1c2oc3c(C)ccc(C(=O)[*:1])c3nc-2c(C(=O)[*:2])c(N)c1=O; NMeV = CN[C@H](C(=O)O)C(C)C; Sar = CNCC(=O)O",
  "data": [
    {"compound": "Nc1ccn([C@@H]2O[C@H](CO)[C@@H](O)[C@@H]2O)c(=O)n1", "note": "[Cytarabine]", "values": [
      {"measurement": "IC50", "setting": "KB", "result": "0.95 ± 0.02", "unit": "µg/mL"},
      {"measurement": "IC50", "setting": "HepG2", "result": "1.49 ± 0.04", "unit": "µg/mL"},
      {"measurement": "IC50", "setting": "HDF", "result": "1.94 ± 0.01", "unit": "µg/mL"},
      {"measurement": "IC50", "setting": "A-549", "result": "1.17 ± 0.21", "unit": "µg/mL"},
      {"measurement": "IC50", "setting": "U-87 MG", "result": "1.03 ± 0.25", "unit": "µg/mL"},
      {"measurement": "IC50", "setting": "HeLa", "result": "1.4 ± 0.08", "unit": "µg/mL"}
    ]},
    {"compound": "Cc1c2oc3c(C)ccc(C(=O)N[C@@H]4C(=O)N[C@H](C(C)C)C(=O)N5CCC[C@H]5C(=O)N(C)CC(=O)N(C)[C@@H](C(C)C)C(=O)O[C@@H]4C)c3nc-2c(C(=O)N[C@@H]2C(=O)N[C@H](C(C)C)C(=O)N3CCC[C@H]3C(=O)N(C)CC(=O)N(C)[C@@H](C(C)C)C(=O)O[C@@H]2C)c(N)c1=O", "note": "[Actinomycin, Actinomycin D] (I: T[dV]P[Sar][NMeV] / II: T[dV]P[Sar][NMeV]; ester I:1-I:C, II:1-II:C; linker I:N-II:N via Actinocin(9to1))", "values": [
      {"measurement": "IC50", "setting": "KB", "result": "1.07 ± 0.05", "unit": "µg/mL"},
      {"measurement": "IC50", "setting": "HepG2", "result": "1.19 ± 0.02", "unit": "µg/mL"},
      {"measurement": "IC50", "setting": "HDF", "result": "2.28 ± 0.11", "unit": "µg/mL"},
      {"measurement": "IC50", "setting": "A-549", "result": "1.03 ± 0.83", "unit": "µg/mL"},
      {"measurement": "IC50", "setting": "U-87 MG", "result": "0.92 ± 0.59", "unit": "µg/mL"},
      {"measurement": "IC50", "setting": "HeLa", "result": "1.13 ± 0.01", "unit": "µg/mL"}
    ]}
  ]
}
